From publication PMC4371170 (Learning & Memory, 2015)

Experiments:
C57BL/6J mice [1] = assay: Extinction retention tests after drug without extinction training; type: in vivo; details: 10 mg/kg IP without extinction training
[2] = test system: global histone H3 acetylation; assay: Immunocytochemistry of global histone H3 acetylation in BLA and dentate gyrus; type: in vivo, mice; details: 10 mg/kg IP, 1 h after administration, qualitative
How it was run: (§1)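 Mice received vehicle or test compound at 10 mg/kg IP (n = 2/group). They were perfused 1 h after dosing and brain tissue was processed for immunocytochemistry. Global acetyl-H3 or acetyl-H4 immunofluorescence was imaged with DAPI counterstain in the basolateral amygdala and hippocampal dentate gyrus. Assessment was qualitative, from photomicrographs of colocalization.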

[3] = test system: other HDACs besides HDAC1, HDAC2, HDAC3, and HDAC10; assay: HDAC inhibitory potency against all 11 HDAC enzymes, remaining enzymes; type: biochemical; details: serial dilution starting at 20 μM
[4] = 10 mg/kg IP, mouse
[5] = test system: global histone H4 acetylation; assay: Immunocytochemistry of global histone H4 acetylation in BLA and dentate gyrus; type: in vivo, mice; details: 10 mg/kg IP, 1 h after administration, qualitative
How it was run: as §1

lysine 8 on H4 = details: site regulated by HDAC3; ref Malvaez et al. 2013; cited from earlier work
C57BL/6J mice [6] = type: in vivo; details: 10 mg/kg IP after extinction training
How it was run: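 Adult male C57BL/6J mice, 8–12 wk, group-housed 1 wk at 24°C on a 12-h light–dark cycle with food and water ad libitum, tested in the light phase. At 48 h after fear conditioning, three CS trials in a novel Context B (Plexiglas over shock bars, red light, 1% ammonium hydroxide) were averaged to assign groups (n = 12/group) matched for freezing. Extinction training followed 24 h later. Retention tests of 15 CS trials were run 24 and 48 h later, with freezing to the CS scored automatically.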

C57BL/6J mice [7] = assay: Open-field test; type: in vivo; details: 10 mg/kg IP
HAT activity = details: ref Nair et al. 2001; cited from earlier work

SMILES | nonspecific effect on extinction retention (C57BL/6J mice [1]) | global acetylation of histone H3 in the BLA ([2]; compared with vehicle) | global acetylation of histone H3 in the dentate gyrus [2] | inhibition of any other HDACs [3] | brain penetrance compared with RGFP963 [4] | crossing of the blood brain barrier [4] | time of maximum brain concentration post-drug administration [4] | global H4 acetylation in the BLA [5] | global acetylation of histone H4 in the dentate gyrus [5] | acetylation of lysine 8 on H4 (lysine 8 on H4) | effect on consolidation of cued fear extinction (C57BL/6J mice [6]) | effect of drug on time spent in the center (C57BL/6J mice [7]; F(2,23) = 0.22, NS) | effect of drug on distance traveled (C57BL/6J mice [7]; F(2,23) = 1.06, NS) | effect on HAT activity (HAT activity)
Nc1cc(F)ccc1NC(=O)/C=C/c1cnn(C/C=C/c2ccccc2)c1 [RGFP966] | does not nonspecifically enhance extinction retention | seems to increase | seem to decrease | did not inhibit | lower brain penetrance | able to cross the blood brain barrier | 15 min | Neither RGFP966 nor RGFP963 appear to alter | seem to decrease | enhance acetylation | no effect | No significant effect | No significant effect | 
CC(/C=C/C(=O)NO)=C\[C@@H](C)C(=O)c1ccc(N(C)C)cc1 [trichostatin A] |  |  |  |  |  |  |  |  |  |  |  |  |  | inhibition of HAT activity
